# Sampled rows, rich in hits. Any-hit rate of the full collection: about 2.3%.
# Diaph act CS – compounds boosting diaphorase resazurin reduction – biochemical, uHTS, resorufin fluorescence, counter-screen for diaphorase-coupled primary assays, primary screen; hit rate 0.005% among 190,000; Diaphorase/resazurin coupled assay, 16 min; active compounds read high; 1 = vehicle wells, 0 = NADH-free wells; activation factor at 20 µM;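 active = diaphorase activity raised at least twofold by the compound at 20 µM; inactive = activation factor below 2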
#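 Measured by – red resorufin fluorescence at 544/590 nm excitation/emission · Test system – Clostridium kluyveri diaphorase, purified enzyme · Incubation – reaction time 16 min, room temperature · Buffer or medium – 50 mM HEPES pH 7.4 with 4.542 mM MgCl2, 0.005% Tween 20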
# Diaphorase inh – diaphorase inhibitors and chemical oxidizers, primary screen, counter-screen for diaphorase-coupled primary assays, biochemical, uHTS, resorufin fluorescence; diaphorase resazurin-to-resorufin fluorescence, NADH, 16 min; bacterial (C. kluyveri) enzyme, not human; inhibition, % at 20 µM; hit rate 0.69% among 190,000;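 active = primary screen inhibition at 20 µM above a set limit, cut at about 50% in these data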;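 note: plate controls were DMSO with full reaction for no effect and wells lacking NADH for full effect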
#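 Test system: diaphorase enzyme from Clostridium kluyveri; amount: diaphorase at 0.14 U/mL in enzyme working solution; detection: fluorescence of resorufin formed from resazurin, Ex 544/Em 590 nm; times: reaction incubation of 16 min at room temperature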
# FLuc act counter – FLuc activators, initial screening, artefact control for FLuc-dependent activation tests, biochemical, ATPlite luminescence; AID 1027, 2008; ATPlite luciferase biochemical, 10 min; 0 = ATP-free wells, 1 = DMSO control; activation factor at 10 µM; 200,000 tested, under 10 active;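 active = luciferase activation factor, scaled between plate controls, of at least 2 with compound at 10 µM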
# Target sequence (P08659 whole entry, looked up): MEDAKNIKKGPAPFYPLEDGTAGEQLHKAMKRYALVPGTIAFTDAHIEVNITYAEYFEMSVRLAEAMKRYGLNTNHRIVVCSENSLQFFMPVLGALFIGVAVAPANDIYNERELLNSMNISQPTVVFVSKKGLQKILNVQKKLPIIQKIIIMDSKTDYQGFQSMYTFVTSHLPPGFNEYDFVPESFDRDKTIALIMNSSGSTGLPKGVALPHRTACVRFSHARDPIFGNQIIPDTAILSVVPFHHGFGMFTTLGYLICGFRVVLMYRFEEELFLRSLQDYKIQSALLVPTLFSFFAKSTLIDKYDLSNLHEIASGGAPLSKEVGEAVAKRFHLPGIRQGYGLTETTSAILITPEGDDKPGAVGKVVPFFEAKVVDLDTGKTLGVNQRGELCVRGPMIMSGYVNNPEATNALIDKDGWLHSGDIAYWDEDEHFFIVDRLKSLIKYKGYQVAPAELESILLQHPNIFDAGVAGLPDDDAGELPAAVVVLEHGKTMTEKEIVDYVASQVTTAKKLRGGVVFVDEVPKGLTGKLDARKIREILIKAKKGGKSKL
#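 Assay system – cell-free luciferase reagent · Medium – PBS-based ATP solution · Dosing – test compounds dosed from 2 mM stocks in 100% DMSO · Timing – 10 min, room temperature · Technique – light output (luminescence) · Measure – luminescence gain marking luciferase activators · Controls – No-ATP low control, compound-free enzyme-plus-ATP high control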
# G6PDH CS – L. mesenteroides G6PDH inhibitors, counter-screen for G6PDH-coupled screening assays, biochemical, Leuconostoc mesenteroides enzyme; glucose-6-phosphate dehydrogenase [Leuconostoc mesenteroides]; Purified L. mesenteroides G6PDH, diaphorase/resazurin coupled fluorescence, 45 min; inhibition, % at 5 µM; hit rate 0.12% among 200,000; in the data active = inhibition above about 50%
# FLuc inh counter – firefly luciferase enzyme inhibitors, primary screen, artefact control for luciferase-based inhibitor screens, biochemical, luminescence, ATPLite | Luciferin 4-monooxygenase (Photinus pyralis), P08659 | 10 min | inhibition, % at 10 µM | hit rate 1.5% among 200,000 | AID 1006, 2008;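 active = inhibition above about 50% when tested at 10 µM, limit read from the data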
# * = called active by the depositor; x = no result given.
SMILES,Diaph act CS,Diaphorase inh,FLuc act counter,G6PDH CS,FLuc inh counter
COc1ccc(N2CC(C(=O)N/N=C/c3cc([N+](=O)[O-])ccc3O)CC2=O)cc1 (configuration not stated),0.5,54.9*,1,-6.3,0.5
CCOC(=O)c1cnc2c(N=Nc3cccc(Cl)c3)c(N)nn2c1N,1,1.3,0.9,3.7,7.4
Cc1cc(C=C2C(=O)c3ccccc3C2=O)c(C)n1-c1ccc(C(=O)O)cc1,0.9,7.4,1.1,5.2,-6.6
COc1ccccc1N1CCN(C2=Nc3cccc4cccc2c34)CC1,0.9,6.5,0.2,3.3,77.8*
CC(=O)Oc1cccc(/C=c2\sc3nc(-c4ccco4)nn3c2=O)c1,0.9,11.2,0.1,-13.6,89.1*
COc1cc(/C=C2\SC(=Nc3ccccc3)N(CCc3c[nH]c4ccccc34)C2=O)ccc1OC(C)C(=O)O (configuration not stated),0.8,18.3,1,1.2,-1.2
O=C(COC(=O)c1cccnc1)Nc1ccc2c(c1)OCO2,0.8,17.5,1,7.9,-0.3
O=C(Nc1ccc(NC(=O)c2ccco2)nc1)c1ccccn1,1,-1.8,0.4,3.6,60.9*
COc1ccc(S(=O)(=O)Nc2ccc3c(c2)OCO3)cc1,0.9,11.4,1,2.9,2.4
COc1ccc(CNCC(O)(c2ccc(F)cc2)c2ccc(F)cc2)cc1,1,1.3,1.1,-5.1,-5.2
CC(C)OC(=O)CCCNc1ccc([N+](=O)[O-])cc1[N+](=O)[O-],0.9,13.0,1.1,-3.4,-9.3
C/C(=N\NC(=O)c1ccc2c(c1)OCO2)c1ccco1,1,2.4,0.2,-6.3,81.9*
Cc1cnc(NC(=O)c2cc3ccccc3o2)s1,1,-1.4,0.1,-4.6,88.7*
N#Cc1c2ccc(O)cc2n2ccccc12,0.6,40.1,1,34.8,0.8
Cc1ccc(NC(=O)c2ccc3c(c2)C(=O)N(CC2CCCO2)C3=O)cc1C (configuration not stated),1,0.1,0.9,6.9,10.7
O=C(N/N=C/c1ccco1)c1ccc(NC(=O)c2ccccc2Cl)cc1,1,3.2,1.1,-2.7,-6.5
COc1ccc(N2CC(C(=O)N/N=C/c3ccccc3)CC2=O)cc1 (configuration not stated),0.9,9.6,1.1,4.7,-6.4
CC(Sc1ccc2c(c1)OCCO2)C(=O)Nc1ncc(Cl)cc1Cl (configuration not stated),0.4,64.3*,1.1,17.7,-5.3
O=C(CSc1nnc(Nc2ccccc2)s1)NN1C(=O)NC2(CCCCC2)C1=O,0.8,15.2,0.9,0.7,5.9
COc1ccc2cc(C(c3nnnn3C(C)(C)C)N3CCc4ccccc4C3)c(=O)[nH]c2c1 (configuration not stated),0.5,52.5*,1.1,-21.7,-9.1
Cc1ccc(Nc2nc(-c3ccc(O)c(O)c3)cs2)nc1,0.2,83.3*,0.8,24.5,19.4
COc1cc(/C=N/NC(=O)Cn2nnc3ccccc32)ccc1O,1.1,-8.2,1,0.2,4.1
Cc1ccc(/C=C2\Sc3ccccc3C2=O)s1,0.9,11.0,0.1,6.3,87.3*
O=C(NNC(=S)NC(=O)c1cccs1)c1cccnc1,0.4,56.6*,1.1,-2.1,-7.1
COc1ccccc1-c1nc(-c2ccc(C)nc2OC)no1,0.9,8.7,0.7,-7.3,25.8
SMILES,Diaph act CS,Diaphorase inh,FLuc act counter,G6PDH CS,FLuc inh counter
CC(C)Oc1cccc(-c2cc(C(=O)NC(=S)N(C)c3ccccc3C(=O)O)c3ccccc3n2)c1,0.8,17.2,0.4,5.1,64.0*
Cn1c(=O)c2[nH]c(N3CCN(c4ccccn4)CC3)nc2n(C)c1=O,1,-3.4,1,16.0,2.9
CCCOCC(O)CCc1n[nH]c(=S)n1-c1ccccc1 (configuration not stated),0.9,9.9,1,6.4,-4.5
CCCC(=O)Nc1ccc(-c2nc3cc(C)c(C)cc3o2)c(O)c1,1.2,-16.4,1,1.6,-3.5
CC(=O)c1sc(NC(=O)c2cccc(C)c2)nc1C,0.9,12.7,0.5,1.7,50.6*
O=C(N/N=C/c1ccc(F)cc1)c1ccccc1,1,3.0,0.2,1.1,75.4*
COc1ccc(N/C=C2\CCc3ccccc3C2=O)cc1,0.1,89.8*,0.1,61.7*,92.2*

# Bioassay records from PubChem.
